Bioassay records as filed in PubChem BioAssay.
Only some compounds are listed: those with a hit (about 4.7% of all), similar ones and a draw of the others.
MrgX1 allo act = allosterically activates human MrgX1 receptor signaling; MrgX1-HEK293, Fluo-4 calcium flux, FDSS; hits give high values; B-score at 10 µM; hit rate 0.63% among 310,000; AID 588675;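 active means plate-corrected calcium response at least 3 library SD above typical, normal starting fluorescence, not activating the receptor alone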;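 further: compound read alongside a low EC10 to EC30 dose of BAM8-22 agonist; peak minus trough fluorescence over baseline measured at the second addition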
Target sequence (Q96LB2 whole entry, looked up): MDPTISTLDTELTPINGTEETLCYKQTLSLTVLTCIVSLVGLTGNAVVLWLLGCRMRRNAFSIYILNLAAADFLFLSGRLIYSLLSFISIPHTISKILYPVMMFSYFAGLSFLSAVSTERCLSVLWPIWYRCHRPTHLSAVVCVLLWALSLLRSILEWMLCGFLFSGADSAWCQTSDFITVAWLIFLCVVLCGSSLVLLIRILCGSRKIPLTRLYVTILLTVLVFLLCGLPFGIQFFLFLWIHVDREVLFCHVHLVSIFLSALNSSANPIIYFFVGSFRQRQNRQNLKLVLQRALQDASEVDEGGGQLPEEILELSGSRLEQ
MrgX1 antag = blocks BAM8-22 activation of human MrgX1 receptor; Q96LB2; MRGX1-HEK293 calcium flux, Fluo-4, BAM8-22 antagonism; hits give low values; B-score at 10 µM; hit rate 1.3% among 310,000;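 active means calcium-response B-score plate-corrected more than 3 library SD below zero, starting fluorescence within 5 deviations, no agonist response on first addition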;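 further: peak minus trough fluorescence over baseline after final BAM8-22 challenge near maximal dose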
RGS4 act = potentiators or activators of RGS4. AID 463111. hit rate 0.92% among 310,000. HEK293 M3R/inducible RGS4, carbachol calcium flux Fluo4; hits give low values. B-score at 10 µM;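 active means B-score of the integrated calcium signal more than 4 SD below the library mean, with starting fluorescence not abnormally high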;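 further: negative B-score means reduced calcium response which marks RGS4 activation or potentiation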
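System: HEK293 FlpIn-TREx cells, stable M3R, doxycycline-inducible RGS4. Timing: overnight RGS4 induction, 30 min dye load 37 °C, 20 min compound RT. Also added: carbachol, ECmax concentration. Measured by: Fluo4 fluorescence kinetic imaging of calcium. Evaluation: integrated calcium ratio converted to B score.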
KCC2 mod = KCC2 (human) Cl- transport modulation; Q9H2X9; KCC2 cells, thallium flux FluoZin-2 fluorescence; B-score of Tl+ flux slope (higher = more flux/activation; lower = inhibition) at 10 µM; hit rate 2.2% among 190,000; AID 1456;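 active means thallium flux slope and its plate-corrected score both differing from the plate sample mean at a set confidence after two filtering rounds, in either direction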;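 further: slope of fluorescence scaled to starting intensity during 10 to 20 s after thallium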
MrgX1 ag = activates human MrgX1 receptor signaling | Q96LB2 | MrgX1-HEK293 cells, Fluo-4 calcium fluorescence, agonist mode; hits give high values | B-score at 10 µM | hit rate 0.44% among 310,000 | AID 588627;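 active means calcium response B-score plate-corrected fluorescence ratio at least 3 library SD, with starting fluorescence B-score inside 5 SD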
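System: HEK293 cells stably expressing human MrgX1 receptor; Dosing: test compound in the initial addition of three; Schedule: overnight plating, then 30 min 37 °C plus 30 min room-temperature dye loading; Detection: kinetic calcium dye fluorescence, Fluo-4 NW; Controls: per-plate positive and negative controls for Z′ factor.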
RGS4 inh = human RGS4 inhibition | P49798 | HEK293 M3R/RGS4 inducible, Fluo-4 calcium flux; hits give high values; triggered by carbachol at its EC20 | B-score at 10 µM | hit rate 0.45% among 310,000 | AID 463165;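 active means B-score, a plate-corrected calcium signal, over three deviations above library mean, with baseline fluorescence within five deviations of library mean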;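 further: RGS4 expression induced by doxycycline in cells with stable M3 receptor; B-score is computed from the integrated fluorescence ratio over baseline after carbachol; higher B-score means a larger calcium signal and so more RGS4 inhibition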
Target sequence (P49798 whole entry, looked up): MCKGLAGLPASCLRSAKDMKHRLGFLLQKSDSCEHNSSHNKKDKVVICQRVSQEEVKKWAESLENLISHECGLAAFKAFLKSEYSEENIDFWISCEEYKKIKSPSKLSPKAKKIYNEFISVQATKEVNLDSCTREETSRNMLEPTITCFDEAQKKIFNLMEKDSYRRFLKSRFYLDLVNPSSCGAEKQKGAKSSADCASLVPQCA
KCC2 sec1 = KCC2 (human) modulation, secondary assay | AID 1713 | HEK293-KCC2, thallium flux, FluoZin2 fluorescence; hits give high values | shares compounds with KCC2 mod | hit rate 15% among 3,700 | normalised thallium flux (F/F0 slope) at 10 µM;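 active means thallium flux slope above the same plate's solvent-only control mean plus 3 SD; inconclusive means the two replicate wells disagree; inactive means no significant difference from solvent-only control wells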
KCC2 bumet counter = thallium flux despite bumetanide block in KCC2 cells, secondary assay 3 | shares compounds with KCC2 mod | HEK293-KCC2 + bumetanide/ouabain, thallium flux FluoZin2; hits give high values | normalized thallium flux at 10 µM | hit rate 49% among 3,700 | AID 1714;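 active means thallium entry rate above the same plate's blocked-transporter control wells by more than 3 SD; inconclusive means the two repeat wells disagree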;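 further: raw slope of fluorescence over initial fluorescence between 10 and 20 s after thallium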
KCC2 secondary2 = KCC2 (human) modulation, second secondary assay; shares compounds with KCC2 mod; HEK293-KCC2, thallium flux FluoZin2 fluorescence; actives lie on both sides; F/F0 rise rate, 10–20 s post-thallium; normalized thallium flux at 10 µM; hit rate 23% among 3,700; AID 1715;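 active means thallium flux slope more than 3 SD above or below the plate's solvent-only control mean, mostly below; inconclusive means the two repeat wells disagreed; inactive means no significant shift from solvent-only controls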
HEK293 Tl flux = counter-screen for KCC2 modulators: effect in parental HEK293 cells; thallium flux FluoZin2, ouabain; baseline-ratio fluorescence slope, 10–20 s after thallium; hit rate 46% among 3,700; shares compounds with KCC2 mod; thallium flux rate (normalised fluorescence) at 10 µM;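 active means thallium flux rate significantly above the same plate's solvent-only control wells, beyond their mean plus 3 SD; inconclusive means the two replicate wells gave conflicting results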
KCC2 retest ouab = confirmation of human KCC2 modulators with ouabain; shares compounds with KCC2 mod; HEK293-KCC2, thallium flux FluoZin2 fluorescence; bidirectional: low = inhibitor, high = activator; raw Tl+ flux slope (below DMSO = inhibition, above = activation) at 10 µM; hit rate 48% among 3,700;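 active means thallium flux slope beyond 3 SD from same-plate DMSO control mean in most replicates, usually higher, sometimes lower; inconclusive means repeat tests gave conflicting results; inactive means no significant difference from controls in most replicates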;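 further: slope of initial-normalized fluorescence between seconds 10 and 20 after thallium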
HEK counter2 = acts in parental HEK cells, second KCC2 counter-screen. thallium flux slope at 10 µM. hit rate 33% among 3,700. HEK293 parental, thallium flux FluoZin-2 fluorescence slope. shares compounds with KCC2 mod;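 active means thallium flux slope above the same plate's solvent-control mean plus 3 SD in both duplicate wells; inconclusive means duplicate wells that disagreed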;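 further: run without ouabain in cells lacking the KCC2 cotransporter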
Large screens that a line does not name were inactive (follow-up assays come after a bar, where shown).

O=C(c1ccc(Cl)c(S(=O)(=O)N2CCCCC2)c1)N1CCN(Cc2ccccc2)CC1	none (no result: KCC2 mod)
CCOC(=O)c1cnn(-c2nc(OC)cc(OC)n2)c1C(F)(F)F	KCC2 mod -10.7 | KCC2 sec1 inactive | KCC2 bumet counter inactive | KCC2 secondary2 inactive | HEK293 Tl flux inactive | KCC2 retest ouab inactive | HEK counter2 inactive
COc1ccc(C(CNC(=O)Nc2cccc(C)c2)N2CCN(C)CC2)cc1 (configuration not stated)	none (no result: KCC2 mod)
Cc1nn(CC(=O)O)c2ccccc12	KCC2 mod 6.56 | KCC2 sec1 inactive | KCC2 bumet counter inactive | KCC2 secondary2 inactive | HEK293 Tl flux inactive | KCC2 retest ouab inactive | HEK counter2 inactive
O=C(O)c1ccc(CP(=O)(c2ccccc2)c2ccccc2)cc1	none (no result: KCC2 mod)
COc1ccc(-c2noc(CCC(=O)NC3CCCCC3)n2)cc1	none (no result: KCC2 mod)
CCOC(=O)C1(CCOc2ccccc2)CCN(C(=O)CCSC)CC1	none (no result: KCC2 mod)
C=CCN1C(=O)C2(OCCCO2)c2cc(C)ccc21	none (no result: KCC2 mod)
O=C(NC(=S)NNC(=O)[C@H]1C[C@@H]1c1ccccc1)c1ccc(F)cc1	KCC2 mod 19.7 | KCC2 sec1 inactive | KCC2 bumet counter 0.0198 | KCC2 secondary2 inactive | HEK293 Tl flux 0.0205 | KCC2 retest ouab 0.0297 | HEK counter2 0.0211
COc1cccc([C@@H]2Oc3ccc(OC)cc3C(=O)[C@H]2OC(=O)NCc2ccc3c(c2)OCO3)c1	KCC2 mod 42 | KCC2 sec1 inactive | KCC2 bumet counter 0.058 | KCC2 secondary2 0.064 | HEK293 Tl flux 0.068 | KCC2 retest ouab 0.055 | HEK counter2 0.051
COc1ccccc1N(CC(=O)NCCSc1ccccn1)S(=O)(=O)c1ccccc1	none (no result: KCC2 mod)
NC(=O)c1cnn2c(C(F)(F)F)cc(-c3ccccc3)nc12	none
CC(=O)Nc1nc(=O)c2ccccc2s1	none
CCN(CC)CC#CCOC(=O)C(O)(c1ccccc1)C1CCCCC1 (configuration not stated)	RGS4 act -7 | KCC2 sec1 inactive | KCC2 bumet counter inactive | KCC2 secondary2 inactive | HEK293 Tl flux inactive | KCC2 retest ouab inactive | HEK counter2 inactive
O=C(CCNC(=O)N1CC(=O)Nc2ccccc21)Nc1ccc(Br)cc1F	none (no result: KCC2 mod)
CC(C)CN(C(=O)COC(=O)CNC(=O)c1sc2ccccc2c1Cl)C1CCS(=O)(=O)C1 (configuration not stated)	none (no result: KCC2 mod)
Cc1occc1-c1nnc(SCC(=O)N2CCOCC2)n1Cc1ccco1	KCC2 mod 6.41 | KCC2 sec1 inactive | KCC2 bumet counter inactive | KCC2 secondary2 inactive | HEK293 Tl flux inactive | KCC2 retest ouab inactive | HEK counter2 inactive
Cc1nn(-c2ccccc2)c2c1C(c1ccc([N+](=O)[O-])cc1)C(C#N)=C(N)O2 (configuration not stated)	none
O=c1c2ccccc2nc(-c2ccc(Cl)c(Cl)c2)n1O	KCC2 mod 35, MrgX1 ag 35 | KCC2 sec1 0.018 | KCC2 bumet counter 0.11 | KCC2 secondary2 inconclusive | HEK293 Tl flux 0.062 | KCC2 retest ouab 0.083 | HEK counter2 0.023
COCC(COS(N)(=O)=O)Cc1ccccc1 (configuration not stated)	none (no result: KCC2 mod)
COc1ccc(CNC(=O)C[C@H]2C(=O)N(CCc3ccccc3)C[C@@H]2Cc2ccccc2)cc1	none (no result: KCC2 mod)
O=C(Cn1c(-c2ccccc2)noc1=O)Nc1ccc(N2CCCCCC2)cc1	none (no result: KCC2 mod) | KCC2 sec1 inactive | KCC2 bumet counter inactive | KCC2 secondary2 inactive | HEK293 Tl flux inactive | KCC2 retest ouab 0.016 | HEK counter2 inactive
N#C/C(=C\N1CCN(Cc2ccc3c(c2)OCO3)CC1)c1nc2ccccc2s1	none (no result: KCC2 mod)
CN1c2ccccc2C(O)=C(C(=S)Nc2ccc(Cl)cc2)S1(=O)=O	none (no result: KCC2 mod) | KCC2 sec1 inactive | KCC2 bumet counter 0.021 | KCC2 secondary2 inactive | HEK293 Tl flux 0.017 | KCC2 retest ouab inconclusive | HEK counter2 0.021
CCn1c(CSc2nc3ccccc3n2C)nc2ccccc21	KCC2 mod -4 | KCC2 sec1 inconclusive | KCC2 bumet counter inactive | KCC2 secondary2 0.022 | HEK293 Tl flux inconclusive | KCC2 retest ouab 0.014 | HEK counter2 inactive
COc1ccc(C)cc1NC(=O)c1cc(S(=O)(=O)N2CCOCC2)cn1C	none (no result: KCC2 mod)
Cc1ccc(C(NC(=O)c2ccccc2)C(Cl)(Cl)Cl)cc1 (configuration not stated)	none
O=C(CN1CCOCC1)Nc1ccc(Cl)cn1	none (no result: KCC2 mod)
Oc1ccccc1C(Nc1nccs1)c1ccc2cccnc2c1O (configuration not stated)	KCC2 mod 5.02 | KCC2 sec1 inactive | KCC2 bumet counter 0.0152 | KCC2 secondary2 inactive | HEK293 Tl flux 0.00861 | KCC2 retest ouab inconclusive | HEK counter2 inactive
O=C1Cc2ccccc2C(=O)N1CCc1ccccc1	MrgX1 antag -5.2 (no result: KCC2 mod) | KCC2 sec1 inactive | KCC2 bumet counter inactive | KCC2 secondary2 inactive | HEK293 Tl flux inactive | KCC2 retest ouab inactive | HEK counter2 inactive
Cc1c(C(=O)CN2CCCC(C)(C)C2)c2ccccc2n1C	none (no result: KCC2 mod)
Cc1ccc(C(=O)CSc2nnc3c4ccccc4nc(C(C)(C)C)n23)cc1	KCC2 mod 16.4 | KCC2 sec1 0.0136 | KCC2 bumet counter 0.0427 | KCC2 secondary2 inactive | HEK293 Tl flux 0.0191 | KCC2 retest ouab 0.0319 | HEK counter2 0.0122
O=C(NCc1ccc2c(c1)OCO2)NC12CC3CC(CC(C3)C1)C2	none
Cc1ccc(C)c(OC(=O)CN2C(=O)c3ccccc3C2=O)c1	none (no result: KCC2 mod)
CCN(CC)CCN(Cc1cc2cc3c(cc2[nH]c1=O)OCCO3)C(=S)NC	none (no result: KCC2 mod)
